Experimental data reported in ChEMBL document CHEMBL1136954, “Toward the back-up of boceprevir (SCH 503034): discovery of new extended P4-capped ketoamide inhibitors of hepatitis C virus NS3 serine protease with improved potency and pharmacokinetic profiles” (J Med Chem, 2009).

How the values were obtained:
[1] = Cytotoxicity against human hepatocytes assessed as effect on GAPDH RNA level […]; type: cell-based, Hepatocyte
Method in brief: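 Counter-screen for cellular toxicity measuring GAPDH; CC50 reported.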

Hepatitis C virus = test: Antiviral activity against Hepatitis C virus genotype 1 infected in human hepatocytes by replicon assay; type: functional, Hepacivirus hominis; conditions: genotype 1, Hepatocyte
Method in brief: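 HCV genotype 1 replicon cell assay; EC90 reported, within 3-fold at 95% confidence for a single assay and within 2-fold for multiple assays.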

[2] = Inhibition of HCV NS4A-tethered single chain NS3 serine protease by spectrophotometric assay; parameters: species or system Hepacivirus hominis
Method in brief: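 Continuous assay with NS4A-tethered single-chain NS3 serine protease; potency given as Ki*.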

[3] = Drug level in rat liver at 10 mg/kg, po after 8 hrs; type: ADME, organism-based; parameters: dose 10 mg/kg, route oral; conditions: read-out: Drug uptake
Method in brief: (§1)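 Rapid rat oral screen, 2 animals, PO vehicle 40% HPBCD; compound concentration measured in liver at 6 h, or at 8 h where footnoted; plasma AUC taken over 0-6 h.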

[4] = AUC (0 to 6 hrs) in rat at 10 mg/kg, po; type: ADME, organism-based; parameters: time < 6 hr, dose 10 mg/kg, route oral; conditions: plasma
[5] = Drug level in rat liver at 10 mg/kg, po after 6 hrs; type: ADME, organism-based; parameters: dose 10 mg/kg, route oral; conditions: read-out: Drug uptake; method in brief: as §1
[6] = Volume of distribution at steady state in rat at 10 mg/kg, po and at 10 mg/kg, iv; type: ADME, organism-based; conditions: in vivo, read-out: Vdss
Method in brief: (§2)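 Rats dosed PO and IV at 10 mpk, 3 animals per route; IV given in 40% HPBCD, PO in 0.4% MC.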

[7] = Volume of distribution at steady state in cynomolgus monkey at 3 mg/kg, po and at 3 mg/kg, iv; type: ADME, organism-based, Macaca fascicularis; conditions: in vivo, read-out: Vdss
Method in brief: (§3)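 Cynomolgus monkey dosed PO and IV at 3 mpk, 3 animals per route; IV vehicle 20% HPBCD, PO vehicle 0.4% MC. AUC in µM·h, t1/2 in h, clearance mL/min/kg, Vd(ss) L/kg, F in %.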

[8] = Half life in cynomolgus monkey at 3 mg/kg, iv; type: ADME, organism-based, Macaca fascicularis; parameters: dose 3 mg/kg, route intravenous; conditions: in vivo; method in brief: as §3
[9] = Clearance in rat at 10 mg/kg, po and at 10 mg/kg, iv; type: ADME, organism-based; conditions: in vivo; method in brief: as §2
[10] = Clearance in cynomolgus monkey at 3 mg/kg, po and at 3 mg/kg, iv; type: ADME, organism-based, Macaca fascicularis; conditions: in vivo; method in brief: as §3
[11] = AUC in cynomolgus monkey at 3 mg/kg, po; type: ADME, organism-based, Macaca fascicularis; parameters: dose 3 mg/kg, route oral; conditions: plasma; method in brief: as §3
[12] = Oral bioavailability in rat at 10 mg/kg; type: ADME, organism-based; conditions: in vivo; method in brief: as §2
[13] = Half life in rat at 10 mg/kg, iv; type: ADME, organism-based; parameters: dose 10 mg/kg, route intravenous; conditions: in vivo; method in brief: as §2
[14] = Metabolic stability in cynomolgus monkey bile assessed as recovery of radioactivity at 2 mg/kg, po after 24 hrs; type: ADME, organism-based, Macaca fascicularis; parameters: dose 2 mg/kg, route oral; conditions: in vivo
Method in brief: (§4)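 Two cynomolgus monkeys given the 14C-labelled ketoamide orally at 2 mg/kg; radioactivity collected in bile and urine over 0-24 h and expressed as % of oral dose; plasma also sampled.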

[15] = AUC in rat at 10 mg/kg, iv; type: ADME, organism-based; parameters: dose 10 mg/kg, route intravenous; conditions: plasma
[16] = Oral bioavailability in cynomolgus monkey at 3 mg/kg; type: ADME, organism-based, Macaca fascicularis; conditions: in vivo; method in brief: as §3
[17] = Metabolic stability in cynomolgus monkey urine assessed as recovery of radioactivity at 2 mg/kg, po after 24 hrs; type: ADME, organism-based, Macaca fascicularis; parameters: dose 2 mg/kg, route oral; conditions: in vivo; method in brief: as §4
[18] = AUC in cynomolgus monkey at 3 mg/kg, iv; type: ADME, organism-based, Macaca fascicularis; parameters: dose 3 mg/kg, route intravenous; conditions: plasma; method in brief: as §3
[19] = AUC in rat at 10 mg/kg, po; type: ADME, organism-based; parameters: dose 10 mg/kg, route oral; conditions: plasma; method in brief: as §2

| Structure (SMILES) | CC50 [1] | EC90 (Hepatitis C virus) | Ki [2] | AUC(0-t) at 6 h [4] | also measured |
| --- | --- | --- | --- | --- | --- |
| CC(C)(C)NC(=O)N[C@H](C(=O)N1C[C@H]2[C@@H]([C@H]1C(=O)NC(CC1CCC1)C(=O)C(N)=O)C2(C)C)C(C)(C)C (stereo partly specified) [BOCEPREVIR] | > 5 µM | 0.35 µM | 0.014 µM | 0.14 µM·h | concentration at 8 h [3]: 300 nM |
| CC(C)[C@H](NC(=O)N[C@H](C(=O)N1C[C@H]2[C@@H]([C@H]1C(=O)NC(CC1CC1)C(=O)C(N)=O)C2(C)C)C(C)(C)C)C(=O)c1nccs1 (mixture of isomers) | > 5 µM | 0.09 µM | 0.009 µM | 0.15 µM·h | – |
| CC(C)(C)[C@H](NC(=O)N[C@H](C(=O)C1CC1)C1CCCCC1)C(=O)N1C[C@H]2[C@@H]([C@H]1C(=O)NC(CC1CC1)C(=O)C(N)=O)C2(C)C (mixture of isomers) | > 5 µM | 0.1 µM | 0.008 µM | 1.4 µM·h | concentration at 6 h [5]: 2700 nM |
| C#CCCC(NC(=O)[C@@H]1[C@@H]2[C@H](CN1C(=O)[C@@H](NC(=O)N[C@H](C(=O)C1CC1)C1CCCCC1)C(C)(C)C)C2(C)C)C(=O)C(=O)NC1CC1 (mixture of isomers) | > 5 µM | 0.055 µM | 0.004 µM | 11 µM·h | concentration at 6 h [5]: 2900 nM |
| C#CCCC(NC(=O)[C@@H]1[C@@H]2[C@H](CN1C(=O)[C@@H](NC(=O)N[C@H](C(=O)C1CC1)C1CCCCC1)C(C)(C)C)C2(C)C)C(=O)C(=O)NCC=C (mixture of isomers) | > 5 µM | 0.25 µM | 0.009 µM | 24 µM·h | concentration at 6 h [5]: 8500 nM |
| CC(C)(C)[C@H](NC(=O)N[C@H](C(=O)c1ccccn1)C1CCCCC1)C(=O)N1C[C@H]2[C@@H]([C@H]1C(=O)NC(CC1CC1)C(=O)C(N)=O)C2(C)C (mixture of isomers) | > 5 µM | 0.09 µM | 0.007 µM | 1.4 µM·h | concentration at 6 h [5]: 800 nM |
| C=CCNC(=O)C(=O)C(CCC)NC(=O)[C@@H]1[C@@H]2[C@H](CN1C(=O)[C@@H](NC(=O)N[C@H](C(=O)C1CC1)C1CCCCC1)C(C)(C)C)C2(C)C (mixture of isomers) | > 5 µM | 0.5 µM | 0.01 µM | 55 µM·h | – |
| C#CCCC(NC(=O)[C@@H]1[C@@H]2[C@H](CN1C(=O)[C@@H](NC(=O)N[C@H](C(=O)C1CC1)C(C)C)C(C)(C)C)C2(C)C)C(=O)C(=O)NC1CC1 (mixture of isomers) | > 5 µM | 0.07 µM | 0.008 µM | 4.8 µM·h | concentration at 6 h [5]: 900 nM |
| C=CCNC(=O)C(=O)C(CCC)NC(=O)[C@@H]1[C@@H]2[C@H](CN1C(=O)[C@@H](NC(=O)N[C@H](C(=O)C1CC1)C(C)C)C(C)(C)C)C2(C)C (mixture of isomers) | > 5 µM | 0.6 µM | 0.025 µM | 26 µM·h | – |
| CC(C)C(=O)[C@@H](NC(=O)N[C@H](C(=O)N1C[C@H]2[C@@H]([C@H]1C(=O)NC(CC1CC1)C(=O)C(N)=O)C2(C)C)C(C)(C)C)C(C)C (mixture of isomers) | > 5 µM | 0.15 µM | 0.012 µM | – | – |
| CC(C)(C)[C@H](NC(=O)NC1(C(=O)OCc2ccccc2)CCCCC1)C(=O)N1C[C@H]2[C@@H]([C@H]1C(=O)NC(CC1CC1)C(=O)C(N)=O)C2(C)C (mixture of isomers) | > 5 µM | 0.02 µM | 0.049 µM | – | Vd [6]: 3.5 L/kg; Vd [7]: 1.7 L/kg; half-life [8]: 3.1 h; clearance [9]: 28 mL/min/kg; clearance [10]: 43 mL/min/kg; AUC [11]: 0.05 µM·h; bioavailability [12]: 0%; half-life [13]: 2.9 h; Stability [14]: 4.3%; AUC [15]: 9.3 µM·h; bioavailability [16]: 3%; Stability [17]: 0.8%; AUC [18]: 3.4 µM·h |
| CC(C)(NC(=O)N[C@H](C(=O)N1C[C@H]2[C@@H]([C@H]1C(=O)NC(CC1CC1)C(=O)C(N)=O)C2(C)C)C(C)(C)C)C(=O)OCc1ccccc1 (mixture of isomers) | > 5 µM | 1.48 µM | 0.21 µM | – | – |
| CC1(NC(=O)N[C@H](C(=O)N2C[C@H]3[C@@H](C2C(=O)NC(CC2CCC2)C(=O)C(N)=O)C3(C)C)C(C)(C)C)CCCCC1 (stereo partly specified) | > 5 µM | 0.2 µM | 0.008 µM | – | – |
| CC(C)[C@H](NC(=O)N[C@H](C(=O)N1C[C@H]2[C@@H]([C@H]1C(=O)NC(CC1CC1)C(=O)C(N)=O)C2(C)C)C(C)(C)C)C(=O)c1ccccc1 (mixture of isomers) | > 5 µM | 0.08 µM | 0.005 µM | – | AUC [19]: 0.26 µM·h |
| CC(C)[C@H](NC(=O)N[C@H](C(=O)N1C[C@H]2[C@@H]([C@H]1C(=O)NC(CC1CC1)C(=O)C(N)=O)C2(C)C)C(C)(C)C)C(=O)C1CC1 (mixture of isomers) | > 5 µM | 0.1 µM | 0.007 µM | 0.12 µM·h | – |
| CC(C)(C)[C@H](NC(=O)NC1(C(=O)OCc2ccccc2)CCCC1)C(=O)N1C[C@H]2[C@@H]([C@H]1C(=O)NC(CC1CC1)C(=O)C(N)=O)C2(C)C (mixture of isomers) | > 5 µM | 0.03 µM | 0.058 µM | – | – |
| CC(C)[C@](C)(NC(=O)N[C@H](C(=O)N1C[C@H]2[C@@H]([C@H]1C(=O)NC(CC1CC1)C(=O)C(N)=O)C2(C)C)C(C)(C)C)C(=O)OCc1ccccc1 (mixture of isomers) | > 5 µM | 0.5 µM | 0.044 µM | – | – |
| CC(C)[C@H](NC(=O)N[C@H](C(=O)N1C[C@H]2[C@@H]([C@H]1C(=O)NC(CC1CC1)C(=O)C(N)=O)C2(C)C)C(C)(C)C)c1nnn[nH]1 (mixture of isomers) | > 5 µM | 1 µM | 0.01 µM | – | – |
| CC(C)[C@H](NC(=O)N[C@H](C(=O)N1C[C@H]2[C@@H]([C@H]1C(=O)NC(CC1CC1)C(=O)C(N)=O)C2(C)C)C(C)(C)C)C(=O)c1ccccn1 (mixture of isomers) | > 5 µM | 0.2 µM | 0.008 µM | 0.42 µM·h | – |
| CC(C)(C)[C@H](NC(=O)NC1(C(=O)OCc2ccsc2)CCCCC1)C(=O)N1C[C@H]2[C@@H]([C@H]1C(=O)NC(CC1CC1)C(=O)C(N)=O)C2(C)C (mixture of isomers) | > 5 µM | 0.02 µM | 0.031 µM | – | – |
